Series [1] relates to MT2. The series can be described thus: Cytotoxicity was determined by 50% reduction in the number of viable MT2 cells with HIV-1RF. It is filed as functional. The note with it: Homo sapiens, read-out: TC50 (the source's name). The procedure, abridged:
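TC50 taken as concentration giving 50% fewer viable cells, with viability read by tetrazolium dye metabolism.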

Series [2] has as its target Human immunodeficiency virus type 1 protease (Human immunodeficiency virus 1, UniProt Q72874). The series can be described thus: Inhibition of HIV protease, measured by assaying the cleavage of a fluorescent peptide substrate using HPLC.
The nature of series [3]: Bioavailability as maximal plasma concentration in rats after 10 mg/kg oral dose. It is filed as ADME, organism-based. To be noted: rat. Details: dose 10 mg/kg, route oral.
Series [4] concerns MT2. The series can be described thus: Concentration which reduced the concentration of HIV viral RNA by 90% from the level measured in an untreated infected culture. The class given is functional. The note with it: Homo sapiens. The procedure, abridged: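 MT-2 cells infected with HIV-1 RF. Uninfected cells preincubated 30 min with serial dilutions of compound in culture medium, then virus added; cultured 3 days at 37 °C, 5% CO₂. Lysed cells assayed for HIV RNA by microtiter plate hybridization. IC90 = concentration lowering viral RNA 90% versus untreated infected culture.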

Series [5] in a line: Bioavailability as maximal plasma concentration in dogs after 2.5 mg/kg oral dose. The class given is ADME, organism-based, Canis lupus familiaris. Set-up: dose 2.5 mg/kg, route oral. The note with it: dog.

Each structure is given as a SMILES string. pKi: −log10 of the molar value.

For the molecule `O=C1N(Cc2cccc(-c3cn[nH]c3)c2)[C@H](Cc2ccccc2)[C@H](O)[C@@H](O)[C@@H](Cc2ccccc2)N1Cc1cccc(-c2cn[nH]c2)c1`, the CC50 with MT2 [1] is 1400 nM. Further, the pKi in series [2] was 9.21. In series [3], this molecule showed a Cmax of 75 nM. The IC90 in the series with MT2 [4] came out at 32 nM.
For the molecule `O=C1N(Cc2cccc(-c3c[nH]nn3)c2)[C@H](Cc2ccccc2)[C@H](O)[C@@H](O)[C@@H](Cc2ccccc2)N1Cc1cccc(-c2c[nH]nn2)c1`, the CC50 with MT2 [1] amounted to 47000 nM. In series [2], this molecule had a pKi of 9.77. This molecule also gave an IC90 in the series with MT2 [4] of 94 nM.
As for `O=C1N(Cc2ccc(O)cc2)[C@H](Cc2ccccc2)[C@H](O)[C@@H](O)[C@@H](Cc2ccccc2)N1Cc1cccc(-c2cc[nH]n2)c1`, the CC50 in the series with MT2 [1] was 4800 nM. The molecule further showed a negative-log Ki (pKi) in series [2] of 10.68. Also, the 90% effect level with MT2 [4] (IC90) was put at 30 nM.
The matching figures for `O=C1N(Cc2cccc(/C(=N/O)C(F)(F)F)c2)[C@H](Cc2ccccc2)[C@H](O)[C@@H](O)[C@@H](Cc2ccccc2)N1Cc1cccc(/C(=N\O)C(F)(F)F)c1`: 14000 nM, 8.41 and 714 nM.
The matching figures for `CCC(=O)c1cccc(CN2C(=O)N(Cc3cccc(C(=O)CC)c3)[C@H](Cc3ccccc3)[C@H](O)[C@@H](O)[C@H]2Cc2ccccc2)c1`: more than 80000 nM, 9.68 and 142 nM.
With `CC(C)(C)C(=O)c1cccc(CN2C(=O)N(Cc3cccc(C(=O)C(C)(C)C)c3)[C@H](Cc3ccccc3)[C@H](O)[C@@H](O)[C@H]2Cc2ccccc2)c1`, the negative logarithm of the Ki (pKi) in series [2] was 8.44.
`Nc1cccc(CN2C(=O)N(Cc3cccc(N)c3)[C@H](Cc3ccccc3)[C@H](O)[C@@H](O)[C@H]2Cc2ccccc2)c1` [MOZENAVIR] came in with a peak concentration (Cmax) in series [3] of 2250 nM. This lies in the single-digit micromolar range.
For `C/C(=N/O)c1cccc(CN2C(=O)N(Cc3cccc(/C(C)=N/O)c3)[C@H](Cc3ccccc3)[C@H](O)[C@@H](O)[C@H]2Cc2ccccc2)c1`, the CC50 in the series on MT2 [1] was 81000 nM. Further, the pKi in series [2] is 10.74. In series [3], this molecule had a Cmax of 60 nM. Further, it took 2 nM to reach the 90% level with MT2 [4] (IC90).
The like results for `O=C1N[C@H](Cc2ccccc2)[C@H](O)[C@@H](O)[C@@H](Cc2ccccc2)N1Cc1cccc(-c2cc[nH]n2)c1` were, in that order, 21000 nM, 9.59, 780 nM and 67 nM.
Take `O=C1N(Cc2cccc(-c3nc[nH]n3)c2)[C@H](Cc2ccccc2)[C@H](O)[C@@H](O)[C@@H](Cc2ccccc2)N1Cc1cccc(-c2nc[nH]n2)c1`: the CC50 in the series on MT2 [1] came out at 53000 nM. In addition, in series [2], the pKi was 10.28. This molecule also showed a concentration for an effect of 90% (IC90) in the series on MT2 [4] of 128 nM.
`O=C1N(Cc2cccc(/C=N\O)c2)[C@H](Cc2ccccc2)[C@H](O)[C@@H](O)[C@@H](Cc2ccccc2)N1Cc1cccc(/C=N/O)c1`: the CC50 in the series with MT2 [1] came out at 16000 nM. Besides, in series [2], the pKi is 11.00. In series [3], this molecule showed a Cmax of 300 nM. The same molecule yielded an IC90 with MT2 [4] of 5 nM.
The matching figures for `O=C1N(Cc2cccc(-c3cc[nH]n3)c2)[C@H](Cc2ccccc2)[C@H](O)[C@@H](O)[C@@H](Cc2ccccc2)N1Cc1cccc(-c2cc[nH]n2)c1`: 4200 nM, 10.57, 68 nM and 20 nM.
On to `Nc1cccc(CN2C(=O)N(Cc3cccc(-c4cc[nH]n4)c3)[C@H](Cc3ccccc3)[C@H](O)[C@@H](O)[C@H]2Cc2ccccc2)c1`, for which the CC50 in the series on MT2 [1] was determined as 6800 nM. In series [5], the concentration peaked (Cmax) at 850 nM. This molecule had a pKi in series [2] of 10.46. In the series with MT2 [4], this molecule returned an IC90 of 27 nM.
For `CCC/C(=N/O)c1cccc(CN2C(=O)N(Cc3cccc(/C(CCC)=N/O)c3)[C@H](Cc3ccccc3)[C@H](O)[C@@H](O)[C@H]2Cc2ccccc2)c1`, the CC50 with MT2 [1] was determined as 3700 nM. Moreover, in series [2], the pKi is 10.51. In the series on MT2 [4], this molecule returned a concentration for an effect of 90% (IC90) of 64 nM.
As to `CC/C(=N/O)c1cccc(CN2C(=O)N(Cc3cccc(/C(CC)=N/O)c3)[C@H](Cc3ccccc3)[C@H](O)[C@@H](O)[C@H]2Cc2ccccc2)c1`, the CC50 in the series with MT2 [1] was determined as 5000 nM. This molecule also had a pKi in series [2] of 10.51. In addition, it took 7 nM to reach the 90% level with MT2 [4] (IC90).
The like results for `O=C1N(Cc2cccnc2)[C@H](Cc2ccccc2)[C@H](O)[C@@H](O)[C@@H](Cc2ccccc2)N1Cc1cccc(-c2cc[nH]n2)c1` were, in that order, 6300 nM, 9.77 and 94 nM.
With `O=C(NCCN1CCOCC1)c1cccc(CN2C(=O)N(Cc3cccc(-c4cc[nH]n4)c3)[C@H](Cc3ccccc3)[C@H](O)[C@@H](O)[C@H]2Cc2ccccc2)c1`, the CC50 with MT2 [1] stood at 43000 nM. The pKi in series [2] is 10.28. In the series on MT2 [4], this molecule gave a concentration for an effect of 90% (IC90) of 128 nM.
`COC(=O)c1cccc(CN2C(=O)N(Cc3cccc(-c4cc[nH]n4)c3)[C@H](Cc3ccccc3)[C@H](O)[C@@H](O)[C@H]2Cc2ccccc2)c1`: the CC50 in the series with MT2 [1] came to 5700 nM. The same molecule had a pKi in series [2] of 9.85. The Cmax in series [3] was 320 nM. In addition, in the series with MT2 [4], the 90% effect level (IC90) was put at 32 nM.
The like results for `O=C1N(Cc2cccc(-c3c[nH]cn3)c2)[C@H](Cc2ccccc2)[C@H](O)[C@@H](O)[C@@H](Cc2ccccc2)N1Cc1cccc(-c2c[nH]cn2)c1` were, in that order, 8800 nM, 9.72, less than 42 nM and 84 nM.
The matching figures for `O=C1N(Cc2cccc(CO)c2)[C@H](Cc2ccccc2)[C@H](O)[C@@H](O)[C@@H](Cc2ccccc2)N1Cc1cccc(-c2cc[nH]n2)c1`: 20000 nM, 9.80, 110 nM and 234 nM.
Consider `O=C1N(Cc2cccc(-c3nnn[nH]3)c2)[C@H](Cc2ccccc2)[C@H](O)[C@@H](O)[C@@H](Cc2ccccc2)N1Cc1cccc(-c2nnn[nH]2)c1`, for which the CC50 in the series with MT2 [1] is 78000 nM. The same molecule showed a pKi in series [2] of 8.18. This molecule yielded a concentration for an effect of 90% (IC90) in the series on MT2 [4] of more than 70000 nM.
The like results for `O=C1N(Cc2cccc(C(=O)C(F)(F)F)c2)[C@H](Cc2ccccc2)[C@H](O)[C@@H](O)[C@@H](Cc2ccccc2)N1Cc1cccc(C(=O)C(F)(F)F)c1` were, in that order, 5400 nM, 10.43 and 33 nM.
The matching figures for `CCCC(=O)c1cccc(CN2C(=O)N(Cc3cccc(C(=O)CCC)c3)[C@H](Cc3ccccc3)[C@H](O)[C@@H](O)[C@H]2Cc2ccccc2)c1`: more than 77000 nM, 8.85 and 1440 nM.
The matching figures for `O=C1N(Cc2cccc(-c3ncc[nH]3)c2)[C@H](Cc2ccccc2)[C@H](O)[C@@H](O)[C@@H](Cc2ccccc2)N1Cc1cccc(-c2ncc[nH]2)c1`: 78000 nM, 9.80 and 234 nM.
`CC(=O)c1cccc(CN2C(=O)N(Cc3cccc(C(C)=O)c3)[C@H](Cc3ccccc3)[C@H](O)[C@@H](O)[C@H]2Cc2ccccc2)c1`: the CC50 with MT2 [1] came to 20000 nM. The negative logarithm of the Ki (pKi) in series [2] was 10.22. The same molecule had a Cmax in series [3] of 500 nM. In addition, the 90% effect level with MT2 [4] (IC90) was put at 39 nM.
The like results for `O=Cc1cccc(CN2C(=O)N(Cc3cccc(C=O)c3)[C@H](Cc3ccccc3)[C@H](O)[C@@H](O)[C@H]2Cc2ccccc2)c1` were, in that order, 19000 nM, 9.36, 260 nM and 36 nM.

Source of the values: ChEMBL document CHEMBL1131241, “Cyclic HIV protease inhibitors: design and synthesis of orally bioavailable, pyrazole P2/P2' cyclic ureas with improved potency” (J Med Chem, 1998).
